UBC13 inh = inhibitors of human UBC13 polyubiquitin chain formation. P61088. TR-FRET. inhibition, % at 20 µM. hit rate 0.47% among 330,000. AID 485273; in the data active = inhibition above about 45%, passing the limit was not always enough
Target sequence (P61088 whole entry, looked up): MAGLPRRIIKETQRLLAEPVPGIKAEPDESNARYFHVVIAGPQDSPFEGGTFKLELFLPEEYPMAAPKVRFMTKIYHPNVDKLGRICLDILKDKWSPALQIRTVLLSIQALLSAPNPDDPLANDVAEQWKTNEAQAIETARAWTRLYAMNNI
EBNA-1 inh = blocks EBNA-1 binding to DNA | EBNA-1 DNA binding, fluorescence polarization | inhibition, % at 14.8 µM | hit rate 0.34% among 300,000; in the data active = inhibition above about 28%
PfM18AAP inh-1 = PfM18AAP enzyme inhibition. recombinant PfM18AAP, H-Glu-NHMec fluorogenic cleavage. inhibition, % at 7.35 µM. hit rate 1.2% among 290,000;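 active = inhibition above the campaign mean inhibition over all tested compounds plus 3 SD, cut at about 28% in these data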
Apaf1 inhib = human Apaf-1 inhibition. O14727. reconstituted apoptosome caspase-3 activity, DEVD-Rh110 fluorescence. inhibition, % at 20 µM. hit rate 0.71% among 330,000. AID 489030; active = inhibition of at least 40% at 20 µM
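System – cell-free apoptosome with Apaf-1, procaspase-3 and caspase-9 · Buffer or medium – pH 7.5 Hepes buffer with CHAPS, BSA, DTT · Also added – cytochrome c with DEVD-Rh110 · Times – 30 min compound preincubation, 50 min activation, room temperature · Technique – Rh110 fluorescence intensity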
PfG6PD inh = PfG6PD (Plasmodium falciparum) enzyme inhibition. PfGluPho enzyme, NADPH resazurin-diaphorase fluorescence. inhibition, % at 20 µM. hit rate 0.78% among 350,000. AID 504690;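 active = inhibition reaching at least a set limit at 20 µM in the primary screen, cut at about 59% in these data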
ZTA counter = counter-screen for EBNA-1 inhibitors: inhibitors of Epstein-Barr virus ZTA; P03206; ZTA-DNA binding, fluorescence polarization; inhibition, % at 11 µM; hit rate 0.15% among 320,000; AID 2234; in the data active = inhibition above about 33%
PfM18AAP inh-2 = PfM18AAP inhibition, confirmation; AID 2170; recombinant PfM18AAP, H-Glu-NHMec fluorogenic cleavage; inhibition, % at 7.35 µM; hit rate 28% among 2,400; shares compounds with PfM18AAP inh-1;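 active = mean inhibition over replicate wells above the hit cutoff set for the earlier primary screen, cut at about 29% in these data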
CTSL1 counter = counter-screen for PFM18AAP inhibitors: confirmation of human cathepsin L inhibitors; AID 2178; shares compounds with PfM18AAP inh-1; inhibition, % at 5.96 µM; 2,400 tested, under 10 active; purified cathepsin L1, Z-Leu-Arg-MCA fluorescence;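 active = average inhibition across replicates above the hit cutoff set in the earlier primary screen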
Target sequence (P07711 whole entry, looked up): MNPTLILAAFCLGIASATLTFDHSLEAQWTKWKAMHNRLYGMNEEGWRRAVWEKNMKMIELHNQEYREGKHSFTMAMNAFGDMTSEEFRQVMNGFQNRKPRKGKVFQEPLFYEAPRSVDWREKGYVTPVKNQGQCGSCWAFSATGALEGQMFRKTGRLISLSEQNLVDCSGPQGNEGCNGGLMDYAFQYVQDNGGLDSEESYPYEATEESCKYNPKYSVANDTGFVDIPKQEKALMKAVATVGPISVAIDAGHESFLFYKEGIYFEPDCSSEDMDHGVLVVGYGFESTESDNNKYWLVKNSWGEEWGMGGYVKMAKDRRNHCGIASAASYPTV
Large screens that a line does not name were inactive (follow-up assays come after a bar, where shown). Hits are enriched below; roughly 2.9% of the tested compounds scored in any of these assays.

Clc1ccc(-c2cn3ccccc3n2)cc1	none
O=C(Cc1ccc(NS(=O)(=O)c2ccc(Cl)c(Cl)c2)cc1)NCCN1CCOCC1	none (no result: EBNA-1 inh, PfM18AAP inh-1, ZTA counter)
NS(=O)(=O)c1ccc(NC(=S)NC2CCCCCC2)cc1	PfM18AAP inh-1 44 | PfM18AAP inh-2 inactive | CTSL1 counter inactive
CC(C)[C@H](NC(=O)c1ccc(Cl)cc1Cl)C(=O)OCc1nc2ccsc2c(=O)[nH]1	none (no result: UBC13 inh, EBNA-1 inh, PfM18AAP inh-1, Apaf1 inhib, ZTA counter)
Cc1ccc(NS(=O)(=O)c2cc(NC(=O)c3ccc4c(c3)NC(=O)CS4)ccc2Cl)c(C)c1	PfM18AAP inh-1 32 | PfM18AAP inh-2 inactive | CTSL1 counter inactive
Fc1ccc2cc(-c3ccsc3)ncc2c1	none (no result: EBNA-1 inh, PfM18AAP inh-1, ZTA counter)
O=C(CSc1nc(-c2ccccc2)ns1)NCC1CCCO1 (stereo unspecified)	PfM18AAP inh-1 35 | PfM18AAP inh-2 inactive | CTSL1 counter inactive
CC(=O)N(c1ccc2oc(=O)sc2c1)S(=O)(=O)c1ccc(C(=O)O)cc1	PfM18AAP inh-1 46 | PfM18AAP inh-2 inactive | CTSL1 counter inactive
COC(=O)C(=Cc1ccncc1)c1cccc2ccccc12	none (no result: UBC13 inh, EBNA-1 inh, PfM18AAP inh-1, Apaf1 inhib, ZTA counter)
CCC(c1nnc(SCC(=O)Nc2nnc(-c3ccccc3)o2)o1)N(C)C (stereo unspecified)	PfM18AAP inh-1 69 | PfM18AAP inh-2 35 | CTSL1 counter inactive
CS(=O)(=O)c1ccc2c(c1)sc1nc(=O)c(/C=C3/C=CC(=O)C(O)=C3)c(N)n12	PfM18AAP inh-1 58 | PfM18AAP inh-2 62 | CTSL1 counter inactive
CC1CCc2c(sc(NC(=O)CCC(=O)O)c2C(=O)NC2CC2)C1 (stereo unspecified)	PfM18AAP inh-1 41 | PfM18AAP inh-2 inactive | CTSL1 counter inactive
O=C(COC(=O)c1cccc(Br)c1)NCCNC(=O)COC(=O)c1cccc(Br)c1	none
C=Cc1ccc2c(c1)N(C)C(=C)S2	PfM18AAP inh-1 47 | PfM18AAP inh-2 inactive | CTSL1 counter inactive
CC(Oc1ccccc1)C(=O)NNC(=O)c1ccccn1 (stereo unspecified)	none
Cc1cccc(NCCC(=O)c2ccc(Br)cc2)c1	none
NS(=O)(=O)c1ccc(NC(=S)NCc2ccc(Cl)cc2)cc1	PfM18AAP inh-1 35 | PfM18AAP inh-2 inactive | CTSL1 counter inactive
C#CCOCCOCCOCCNc1nc(N2CCN(C(=O)CCCCCCCCCCNC(=O)[C@@H](CCSC)n3cc(CCO)nn3)CC2)nc(N2CCN(C(=O)CCCCCCCCCCNC(=O)[C@@H]([C@H](C)O)n3cc(C)nn3)CC2)n1	none (no result: PfM18AAP inh-1)
O=c1cc(-c2ccc(O)cc2)oc2cc(O)c(C3OC(CO)C(O)C(O)C3O)c(O)c12 (stereo unspecified)	PfM18AAP inh-1 44 | PfM18AAP inh-2 inactive | CTSL1 counter inactive
COCc1cc(C2C(C(=O)c3ccco3)=C(O)C(=O)N2CCOCCO)ccc1O (stereo unspecified)	PfM18AAP inh-1 43 | PfM18AAP inh-2 inactive | CTSL1 counter inactive
CC(C)c1ccc(S(=O)(=O)N2CCN(CC(=O)c3ccc(O)c(O)c3)CC2)cc1	PfM18AAP inh-1 67 (no result: PfG6PD inh) | PfM18AAP inh-2 36 | CTSL1 counter inactive
Cc1ccccc1NC(=S)NCc1ccc(Cl)cc1	none
Cc1c(C(=O)NCC2CCCO2)oc2c(Cl)cccc12 (stereo unspecified)	none (no result: PfM18AAP inh-1)
Cc1nn(-c2ccccc2)c(Cl)c1/C=N/Nc1nncc(=O)[nH]1	none
O=C1CCC(=O)N1N1C(=O)C2C3c4ccccc4C(c4ccccc43)C2C1=O (stereo unspecified)	none
NS(=O)(=O)c1ccc(NC(=S)NCCc2ccccc2)cc1	PfM18AAP inh-1 41 | PfM18AAP inh-2 inactive | CTSL1 counter inactive
O=C(Cc1cccc2ccccc12)NN1C(=O)CSC1=S	none
CCC(C)NC(=O)C1(O)c2ccccc2NC(=O)N1c1ccc(C)c(C)c1 (stereo unspecified)	none
COc1cc(/C=C/C(=O)CC(=O)/C=C/c2ccc(O)c(OC)c2)ccc1O	PfM18AAP inh-1 35 | PfM18AAP inh-2 inactive | CTSL1 counter inactive
CCCc1nnc(NC(=O)CSc2ncn[nH]2)s1	PfM18AAP inh-1 40 | PfM18AAP inh-2 44 | CTSL1 counter inactive
CC(Oc1ccc2ccc(=O)oc2c1)C(=O)NC(Cc1c[nH]c2ccc(O)cc12)C(=O)O (stereo unspecified)	none
C[C@H](NC(=O)c1ncn(C)c1C(=O)N[C@@H](C)c1ccccc1)c1ccccc1	none (no result: EBNA-1 inh, PfM18AAP inh-1, ZTA counter)
O=C(O)Cn1cnc2c(=S)nc[nH]c21	PfM18AAP inh-1 57 | PfM18AAP inh-2 inactive | CTSL1 counter inactive

Assay outcomes deposited in PubChem BioAssay by several laboratories.
